From ChEMBL document CHEMBL1157161, “N-1H-benzimidazol-5-ylbenzenesulfonamide derivatives as potent hPXR agonists” (Bioorg Med Chem, 2008)

Tests used:
[1] = molecular target: T1, Nuclear receptor subfamily 1 group I member 2 (Homo sapiens, UniProt O75469); assay: Agonist activity at human pregnane X receptor expressed in HGPXR reporter cells; type: functional, cell-based
T1 sequence (O75469 whole entry): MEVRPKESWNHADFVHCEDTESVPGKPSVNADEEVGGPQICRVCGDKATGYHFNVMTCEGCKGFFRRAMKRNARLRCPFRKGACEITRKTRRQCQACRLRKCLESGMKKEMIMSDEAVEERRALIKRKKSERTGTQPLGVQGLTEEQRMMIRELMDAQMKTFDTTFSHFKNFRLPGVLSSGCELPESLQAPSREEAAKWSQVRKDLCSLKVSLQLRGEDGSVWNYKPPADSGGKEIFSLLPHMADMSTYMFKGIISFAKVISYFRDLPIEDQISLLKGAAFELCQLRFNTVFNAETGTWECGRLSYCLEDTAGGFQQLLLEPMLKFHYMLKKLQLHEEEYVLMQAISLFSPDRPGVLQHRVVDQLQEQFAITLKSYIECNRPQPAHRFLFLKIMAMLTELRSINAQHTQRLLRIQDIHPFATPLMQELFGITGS

Hepatocyte [2] = assay: Induction of CYP3A4 mRNA expression in human hepatocyte FT268 at 1 uM after 24 hrs by RT-PCR relative to control; type: functional
Outline: (§1)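 Primary adult human hepatocytes from lobectomy segments, plated on collagen in Williams' E/Ham's F-12 (1:1) defined medium; 24 h exposure begun 48 h after plating, vehicle DMSO 0.1%. Total RNA extracted with TRIzol, cDNA from 1 µg using random hexamers (42 °C, 60 min). Target mRNA quantified by real-time PCR in duplicates, comparative Ct method. Result given as fold induction over DMSO-treated cells ± standard error.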

Hepatocyte [3] = assay: Induction of […] mRNA expression in human hepatocyte FT268 at 1 uM after 24 hrs by RT-PCR relative to control; type: functional; outline: as §1
Hepatocyte [4] = assay: Induction of CYP3A4 mRNA expression in human hepatocyte FT269 at 1 uM after 24 hrs by RT-PCR relative to control; type: functional; outline: as §1
Hepatocyte [5] = assay: Induction of […] mRNA expression in human hepatocyte FT269 at 1 uM after 24 hrs by RT-PCR relative to control; type: functional; outline: as §1
Hepatocyte [6] = assay: Induction of CYP3A4 mRNA expression in human hepatocyte FT271 at 1 uM after 24 hrs by RT-PCR relative to control; type: functional; outline: as §1
Hepatocyte [7] = assay: Induction of […] mRNA expression in human hepatocyte FT271 at 1 uM after 24 hrs by RT-PCR relative to control; type: functional; outline: as §1
Hepatocyte [8] = assay: Induction of CYP3A4 mRNA expression in human hepatocyte FT272 at 1 uM after 24 hrs by RT-PCR relative to control; type: functional; outline: as §1
Hepatocyte [9] = assay: Induction of […] mRNA expression in human hepatocyte FT272 at 1 uM after 24 hrs by RT-PCR relative to control; type: functional; outline: as §1
[10] = molecular target: T1, Nuclear receptor subfamily 1 group I member 2; assay: Protection of human pregnane X receptor against proteolytic digestion in presence of trypsin

| SMILES | EC50 [1] | further results |
| --- | --- | --- |
| O=[N+]([O-])c1ccccc1CS(=O)(=O)Nc1ccc2c(c1)ncn2Cc1ccccc1 | 428 nM | – |
| O=[N+]([O-])c1ccccc1S(=O)(=O)Nc1ccc2c(c1)ncn2Cc1ccccc1 | 271 nM | – |
| O=[N+]([O-])c1ccc(S(=O)(=O)Nc2ccc3c(c2)ncn3Cc2ccccc2)cc1 | 336 nM | – |
| O=S(=O)(Nc1ccc2ncn(Cc3ccccc3)c2c1)c1ccccc1Cl | 340 nM | – |
| CCOP(=O)(OCC)C(=Cc1cc(C(C)(C)C)c(O)c(C(C)(C)C)c1)P(=O)(OCC)OCC | – | Ratio (Hepatocyte [2]): 4.02; Ratio (Hepatocyte [3]): 3.26; Ratio (Hepatocyte [4]): 10.9; Ratio (Hepatocyte [5]): 3.74; Ratio (Hepatocyte [6]): 11.84; Ratio (Hepatocyte [7]): 2; Ratio (Hepatocyte [8]): 24.01; Ratio (Hepatocyte [9]): 3.91 |
| O=C(Nc1ccc2c(c1)ncn2Cc1ccccc1)Nc1ccccc1[N+](=O)[O-] | > 5000 nM | – |
| CC(C)(C)c1ccc(S(=O)(=O)Nc2ccc3c(c2)ncn3Cc2ccccc2)cc1 | 42 nM | – |
| Cc1cc(C)c(S(=O)(=O)Nc2ccc3c(c2)ncn3Cc2ccccc2)c(C)c1 | 1.5 nM | EC50 [10]: 8.05 nM; Ratio (Hepatocyte [6]): 15.58; Ratio (Hepatocyte [7]): 1.89; Ratio (Hepatocyte [8]): 31.68; Ratio (Hepatocyte [9]): 7.55 |
| O=C(Cc1cccc2ccccc12)Nc1ccc2c(c1)ncn2Cc1ccccc1 | 217 nM | – |
| O=S(=O)(Nc1ccc2c(c1)ncn2Cc1ccccc1)c1ccccc1Br | 20 nM | – |
| CCCCCCn1cnc2cc(NS(=O)(=O)c3ccccc3Cl)ccc21 | 55 nM | – |
| CCCCCCn1cnc2cc(NS(=O)(=O)c3c(C)c(C)c(C)c(C)c3C)ccc21 | 13 nM | – |
| O=S(=O)(Cc1ccccc1Cl)Nc1ccc2c(ccn2Cc2ccccc2)c1 | 197 nM | – |
| O=S(=O)(Nc1ccc2c(c1)ncn2Cc1ccccc1)c1ccc2ccccc2c1 | 51 nM | – |
| O=C(Nc1ccc2c(c1)ncn2Cc1ccccc1)Nc1cccc2ccccc12 | > 5000 nM | – |

More lines, main results first:

| EC50 [1] | SMILES | further results |
| --- | --- | --- |
| 20 nM | O=S(=O)(Nc1ccc2c(c1)ncn2Cc1ccccc1)c1cccc2ccccc12 | – |
| 376 nM | O=S(=O)(Cc1ccccc1Cl)Nc1ccc2ncn(Cc3ccccc3)c2c1 | – |
| 1480 nM | O=C(Nc1ccc2c(c1)ncn2Cc1ccccc1)Nc1ccccc1Cl | – |
| 385 nM | O=S(=O)(Nc1ccc2c(c1)ncn2-c1ccc2ccccc2c1)c1ccccc1Cl | – |
| 388 nM | O=S(=O)(Nc1ccc2c(c1)ncn2Cc1ccccc1)c1ccc(-c2ccccc2)cc1 | – |
| 0.7 nM | Cc1c(C)c(C)c(S(=O)(=O)Nc2ccc3c(c2)ncn3Cc2ccccc2)c(C)c1C | EC50 [10]: 8.04 nM; Ratio (Hepatocyte [4]): 29.02; Ratio (Hepatocyte [5]): 14.89; Ratio (Hepatocyte [6]): 14.91; Ratio (Hepatocyte [7]): 4.86; Ratio (Hepatocyte [8]): 32.59; Ratio (Hepatocyte [9]): 11.41 |
| 33 nM | Cc1cc(C)cc(S(=O)(=O)Nc2ccc3c(c2)ncn3Cc2ccccc2)c1 | – |
| 515 nM | O=C(Cc1ccccc1Cl)Nc1ccc2c(c1)ncn2Cc1ccccc1 | – |
| > 5000 nM | O=C(Cc1ccc2ccccc2c1)Nc1ccc2c(c1)ncn2Cc1ccccc1 | – |
| 23 nM | O=S(=O)(Nc1ccc2c(c1)ncn2Cc1ccccc1)c1ccccc1Cl | EC50 [10]: 157 nM; Ratio (Hepatocyte [2]): 7.23; Ratio (Hepatocyte [3]): 3.02; Ratio (Hepatocyte [4]): 17.04; Ratio (Hepatocyte [5]): 10.46; Ratio (Hepatocyte [6]): 9.97; Ratio (Hepatocyte [7]): 3.05; Ratio (Hepatocyte [8]): 36.06; Ratio (Hepatocyte [9]): 11.83 |
| 55 nM | Cc1c(C)c(C)c(S(=O)(=O)Nc2ccc3c(c2)ncn3-c2ccc3ccccc3c2)c(C)c1C | – |
| 176 nM | O=S(=O)(Cc1ccccc1Cl)Nc1ccc2c(c1)ncn2Cc1ccccc1 | – |
| 101 nM | O=S(=O)(Nc1ccc2c(c1)ncn2Cc1ccccc1)c1ccccc1F | – |
| 52 nM | CCCc1ccc(S(=O)(=O)Nc2ccc3c(c2)ncn3Cc2ccccc2)cc1 | – |
| 45 nM | Cc1ccccc1S(=O)(=O)Nc1ccc2c(c1)ncn2Cc1ccccc1 | – |
| 49 nM | CC(c1ccccc1)n1cnc2cc(NS(=O)(=O)Cc3ccccc3Cl)ccc21 (racemic) | EC50 [10]: 809 nM |
